Laboratory results reported in ChEMBL document CHEMBL4406923, “New Potent DOT1L Inhibitors for in Vivo Evaluation in Mouse” (ACS Med Chem Lett, 2019).
Values belong to the molecule of their own block, whether it stands above or below them. Calls of active or inactive are those of the source. No cut-off for these calls is given here.

Tests used:
[1] = target: T1, Histone-lysine N-methyltransferase, H3 lysine-79 specific (Homo sapiens, UniProt Q8TEK3); assay: Inhibition of 0.5 nM DOT1L (2 to 416 residues) (unknown origin) using biotinylated nucleosome as substrate and [3H]SAM as co-factor preincubated for 30 mins followed by substrate and cofactor addition and measured after 90 mins by scintillation proximity assay
Target sequence in this assay (Q8TEK3 whole entry, the tested form may be a part): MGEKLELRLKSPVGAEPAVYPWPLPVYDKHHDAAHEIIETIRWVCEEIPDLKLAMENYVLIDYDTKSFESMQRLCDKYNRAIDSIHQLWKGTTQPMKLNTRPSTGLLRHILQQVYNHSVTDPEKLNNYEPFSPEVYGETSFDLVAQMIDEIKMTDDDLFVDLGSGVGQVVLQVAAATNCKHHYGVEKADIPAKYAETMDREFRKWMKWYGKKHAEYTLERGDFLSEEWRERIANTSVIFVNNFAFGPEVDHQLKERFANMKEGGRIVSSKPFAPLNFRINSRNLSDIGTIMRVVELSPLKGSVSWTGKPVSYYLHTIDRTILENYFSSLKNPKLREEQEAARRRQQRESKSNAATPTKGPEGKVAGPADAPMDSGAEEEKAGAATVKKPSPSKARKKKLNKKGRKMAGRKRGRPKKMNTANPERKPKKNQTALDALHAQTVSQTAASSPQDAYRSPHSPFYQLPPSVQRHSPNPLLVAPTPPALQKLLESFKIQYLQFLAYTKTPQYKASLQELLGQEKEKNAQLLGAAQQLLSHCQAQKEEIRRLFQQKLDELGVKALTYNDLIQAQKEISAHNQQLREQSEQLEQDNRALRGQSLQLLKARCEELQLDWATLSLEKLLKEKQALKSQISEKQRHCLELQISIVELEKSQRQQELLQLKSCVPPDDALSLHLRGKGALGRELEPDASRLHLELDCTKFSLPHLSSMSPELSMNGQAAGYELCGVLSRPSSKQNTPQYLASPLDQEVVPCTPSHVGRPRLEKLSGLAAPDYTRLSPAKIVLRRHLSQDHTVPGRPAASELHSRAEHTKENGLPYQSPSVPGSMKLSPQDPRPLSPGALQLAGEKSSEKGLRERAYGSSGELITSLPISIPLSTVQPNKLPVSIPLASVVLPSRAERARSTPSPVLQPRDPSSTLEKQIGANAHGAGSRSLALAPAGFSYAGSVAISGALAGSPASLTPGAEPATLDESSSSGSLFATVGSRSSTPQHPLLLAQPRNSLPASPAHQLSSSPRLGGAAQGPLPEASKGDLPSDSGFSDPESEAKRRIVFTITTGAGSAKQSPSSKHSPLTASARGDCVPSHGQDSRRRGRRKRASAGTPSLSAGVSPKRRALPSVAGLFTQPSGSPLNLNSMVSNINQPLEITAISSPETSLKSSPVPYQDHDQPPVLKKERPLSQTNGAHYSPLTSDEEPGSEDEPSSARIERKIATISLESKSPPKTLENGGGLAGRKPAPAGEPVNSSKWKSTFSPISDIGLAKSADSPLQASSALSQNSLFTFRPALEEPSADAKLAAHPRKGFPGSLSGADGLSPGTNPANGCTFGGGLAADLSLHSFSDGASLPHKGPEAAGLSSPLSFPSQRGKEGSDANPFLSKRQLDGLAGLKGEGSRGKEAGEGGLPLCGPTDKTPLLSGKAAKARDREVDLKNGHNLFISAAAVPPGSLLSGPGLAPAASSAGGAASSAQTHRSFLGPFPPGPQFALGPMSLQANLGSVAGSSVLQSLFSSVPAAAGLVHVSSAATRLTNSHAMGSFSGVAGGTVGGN

[2] = Intrinsic clearance in rat liver microsomes; assay type: ADME, Microsome; details: read-out: CLH
[3] = target: T1, Histone-lysine N-methyltransferase, H3 lysine-79 specific; assay: Inhibition of 0.05 nM DOT1L (2 to 416 residues) (unknown origin) using biotinylated nucleosome as substrate and [3H]SAM as co-factor preincubated for 30 mins followed by substrate and cofactor addition and measured after 180 mins by scintillation proximity assay
Target sequence in this assay (Q8TEK3 whole entry, the tested form may be a part): as above

[4] = target: T1, Histone-lysine N-methyltransferase, H3 lysine-79 specific; assay: Inhibition of DOT1L in human HeLa cells assessed as reduction in H3K79 dimethylation measured after 72 hrs by ELISA; assay type: cell-based
Target sequence in this assay (Q8TEK3 whole entry, looked up, the tested form may be a part): as the sequence (Q8TEK3 whole entry, the tested form may be a part) above

[5] = target: T1, Histone-lysine N-methyltransferase, H3 lysine-79 specific; assay: Inhibition of DOT1L in human MOLM13 cells assessed as reduction in HOXA9 gene expression incubated for 72 hrs by bright-glo luciferase reporter gene assay; assay type: cell-based
Target sequence in this assay (Q8TEK3 whole entry, looked up, the tested form may be a part): as the sequence (Q8TEK3 whole entry, the tested form may be a part) above

[6] = Lipophilicity, log D of the compound at pH 7.4; assay type: physicochemical; details: buffer
[7] = Drug uptake in C57BL/6 mouse at 50 mg/kg, sc administered twice daily for 7 days; assay type: ADME, organism-based; details: in vivo, 168 h
[8] = Toxicity in NOD-SCID mouse xenografted with human MV4-11 cells assessed as change in body weight at 75 mg/kg, sc administered qd for 20 days; details: in vivo, 480 h
[9] = Toxicity in NOD-SCID mouse xenografted with human MV4-11 cells assessed as change in body weight at 75 mg/kg, sc administered bid for 20 days; details: in vivo, 480 h
[10] = test system: MV4-11; assay: Antitumor activity against human MV4-11 cells xenografted in NOD-SCID mouse assessed as tumor growth inhibition at 75 mg/kg, sc qd administered for 20 days
[11] = test system: MV4-11; assay: Antitumor activity against human MV4-11 cells xenografted in NOD-SCID mouse assessed as tumor growth inhibition at 75 mg/kg, sc administered bid for 20 days; details: MV4-11, sc, 480 h, read-out: TGI
[12] = test system: Mus musculus; assay: In vivo inhibition of DOT1L in NOD-SCID mouse xenografted with human MV4-11 cells assessed as reduction in H3K79 dimethylation at 75 mg/kg, sc administered bid for 20 days
[13] = test system: Mus musculus; assay: In vivo inhibition of DOT1L in NOD-SCID mouse xenografted with human MV4-11 cells assessed as reduction in H3K79 dimethylation at 75 mg/kg, sc administered twice daily for 20 days
[14] = test system: Mus musculus; assay: In vivo inhibition of DOT1L in NOD-SCID mouse xenografted with human MV4-11 cells assessed as reduction in H3K79 dimethylation at 75 mg/kg, sc administered once daily for 20 days by ELISA
[15] = test system: Mus musculus; assay: In vivo inhibition of DOT1L in NOD-SCID mouse xenografted with human MV4-11 cells assessed as reduction in HOXA9 gene expression at 75 mg/kg, sc administered qd for 20 days by qPCR analysis; details: MV4-11, sc, 480 h
[16] = test system: Mus musculus; assay: In vivo inhibition of DOT1L in NOD-SCID mouse xenografted with human MV4-11 cells assessed as reduction in MEIS1 gene expression at 75 mg/kg, sc administered qd for 20 days by qPCR analysis; details: MV4-11, sc, 480 h
[17] = test system: Mus musculus; assay: In vivo inhibition of DOT1L in NOD-SCID mouse xenografted with human MV4-11 cells assessed as reduction in HOXA9 gene expression at 75 mg/kg, sc administered bid for 20 days by qPCR analysis; details: MV4-11, sc, 480 h
[18] = test system: Mus musculus; assay: In vivo inhibition of DOT1L in NOD-SCID mouse xenografted with human MV4-11 cells assessed as reduction in MEIS1 gene expression at 75 mg/kg, sc administered bid for 20 days by qPCR analysis; details: MV4-11, sc, 480 h
[19] = test system: MV4-11; assay: Antitumor activity against human MV4-11 cells xenografted in sc dosed C57BL/6 mouse assessed as reduction in tumor growth at => MTD; assay type: functional, organism-based
[20] = Cmax in C57BL/6 mouse at 100 mg/kg, po administered as single dose; assay type: ADME, organism-based; parameters: dose 100 mg/kg, route oral; details: in vivo
[21] = AUC (0 to 12 hrs) in C57BL/6 mouse at 100 mg/kg, po administered as single dose; assay type: ADME, organism-based; parameters: dose 100 mg/kg, time < 12 hr, route oral; details: in vivo
[22] = Cmax in C57BL/6 mouse at 100 mg/kg, po bid for 20 days; assay type: ADME, organism-based; parameters: dose 100 mg/kg, route oral; details: in vivo
[23] = AUC (0 to 12 hrs) in C57BL/6 mouse at 100 mg/kg, po bid for 20 days; assay type: ADME, organism-based; parameters: dose 100 mg/kg, time < 12 hr, route oral; details: in vivo
[24] = Induction of CYP3A4 in rat hepatocytes; assay type: ADME, cell-based
[25] = target: Cytochrome P450 3A4 (Homo sapiens, UniProt P08684); assay: Induction of CYP3A4 in human hepatocytes; assay type: ADME, cell-based
Cytochrome P450 3A4, sequence (P08684 whole entry): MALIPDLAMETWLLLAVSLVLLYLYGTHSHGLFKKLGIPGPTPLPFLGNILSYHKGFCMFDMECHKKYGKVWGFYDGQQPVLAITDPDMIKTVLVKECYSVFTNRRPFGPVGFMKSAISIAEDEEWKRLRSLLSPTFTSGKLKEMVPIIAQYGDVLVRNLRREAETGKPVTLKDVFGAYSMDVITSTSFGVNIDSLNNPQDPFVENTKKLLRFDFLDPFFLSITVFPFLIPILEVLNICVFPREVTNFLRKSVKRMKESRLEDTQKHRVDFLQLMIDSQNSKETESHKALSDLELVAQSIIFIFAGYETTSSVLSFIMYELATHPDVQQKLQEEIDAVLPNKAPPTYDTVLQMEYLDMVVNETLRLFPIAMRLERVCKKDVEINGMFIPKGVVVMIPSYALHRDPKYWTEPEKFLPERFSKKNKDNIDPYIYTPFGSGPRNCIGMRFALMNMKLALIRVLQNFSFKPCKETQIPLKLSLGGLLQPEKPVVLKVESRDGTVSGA

[26] = Oral bioavailability in Sprague-Dawley Crl:CD(SD) rat at 3 mg/kg measured upto 24 hrs by LC-MS/MS analysis; assay type: ADME, organism-based; details: in vivo
[27] = Oral bioavailability in C57BL/6 mouse at 3 mg/kg measured upto 24 hrs by LC-MS/MS analysis; assay type: ADME, organism-based; details: in vivo
[28] = test system: MV4-11; assay: Antitumor activity against human MV4-11 cells xenografted in C57BL/6 mouse assessed as tumor growth inhibition at 200 mg/kg, administered twice daily for 23 days; assay type: functional, organism-based
Procedure, shortened: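 Mice bearing subcutaneous MV4-11 xenografts were treated for 23 days at 200 mg/kg twice daily. Tumor growth inhibition was assessed against control.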

[29] = test system: Mus musculus; assay: In vivo inhibition of DOT1L in C57BL/6 mouse xenografted with human MV4-11 cells assessed as reduction in HOXA9 gene expression at 200 mg/kg, administered twice daily for 23 days by qPCR analysis; assay type: functional, organism-based
[30] = test system: Mus musculus; assay: In vivo inhibition of DOT1L in C57BL/6 mouse xenografted with human MV4-11 cells assessed as reduction in MEIS1 gene expression at 200 mg/kg, administered twice daily for 23 days by qPCR analysis; assay type: functional, organism-based
[31] = test system: Mus musculus; assay: In vivo inhibition of DOT1L in C57BL/6 mouse xenografted with human MV4-11 cells assessed as reduction in H3K79 dimethylation at 200 mg/kg, administered twice daily for 23 days by ELISA relative to control; assay type: functional; details: 552 h

IC50 [1]: 270 nM | microsomal CLint [2]: 553 µL/min/mg
SMILES: CS(=O)(=O)c1ccc(N[C@@H](c2cccc(Cl)c2)c2ccccn2)c(Nc2ncccn2)c1

IC50 [1]: 8500 nM
SMILES: NS(=O)(=O)c1ccc(NC(c2ccccc2)c2ccccc2)c([N+](=O)[O-])c1

IC50 [1]: 97 nM | microsomal CLint [2]: 50 µL/min/mg
SMILES: CS(=O)(=O)c1ccc(N[C@H](c2ccccn2)c2cccc(Cl)c2F)c(Nc2ncccn2)c1

IC50 [1]: 4600 nM
SMILES: CS(=O)(=O)c1ccc(NC(c2cccc(Cl)c2)c2ccccn2)c([N+](=O)[O-])c1 (racemic)

IC50 [3]: 0.17 nM | ED50 [4]: 2.9 nM | ED50 [5]: 30 nM | logD [6]: 3.5 | Drug uptake [7]: Active
SMILES: COc1nc(N)nc(Nc2cc(S(N)(=O)=O)ccc2N[C@@H](c2cccc3c2OC(F)(F)O3)c2ncccc2Cl)n1
Activity [8]: Non-Toxic | Activity [9]: Non-Toxic | TGI [10]: inactive | inhibition in vivo at 75 mg/kg [11]: 73% | inhibition [12]: Active | inhibition [13]: Active | inhibition [14]: Active | inhibition in vivo at 75 mg/kg [15]: 25% | inhibition in vivo at 75 mg/kg [16]: 53% | inhibition in vivo at 75 mg/kg [17]: 53% | inhibition in vivo at 75 mg/kg [18]: 74%

IC50 [3]: 0.19 nM | ED50 [4]: 12 nM | ED50 [5]: 170 nM
SMILES: COc1nc(Nc2cc(S(C)(=O)=O)ccc2N[C@@H](c2cccc3c2OC(F)(F)O3)c2ncccc2Cl)nc(OC)n1

SMILES: CC(C)N(C[C@H]1O[C@@H](n2cnc3c(N)ncnc32)[C@H](O)[C@@H]1O)[C@H]1C[C@@H](CCc2nc3cc(C(C)(C)C)ccc3[nH]2)C1
Activity [19]: inactive

IC50 [3]: 0.59 nM | ED50 [4]: 43 nM | Cmax [20]: 24 µM | AUC(0-t) at 12 h [21]: 216 µM·h | Cmax [22]: 12 µM | AUC at 12 h [23]: 47 µM·h | Activity [24]: Active | Activity [25]: Active
SMILES: COc1nc(Nc2cc(S(C)(=O)=O)ccc2N[C@@H](c2cccc(Cl)c2F)c2ncccc2F)nc(OC)n1

IC50 [1]: 16 nM
SMILES: CS(=O)(=O)c1ccc(N[C@@H](c2cccc(Cl)c2F)c2ncccc2F)c(Nc2ncccn2)c1

IC50 [1]: 3.9 nM | IC50 [3]: 2.1 nM | ED50 [4]: 300 nM | ED50 [5]: 4500 nM | bioavailability [26]: 36% | bioavailability [27]: 26%
SMILES: CS(=O)(=O)c1ccc(N[C@H](c2ccccn2)c2cccc(Cl)c2F)c(Nc2nccc(C(N)=O)n2)c1
TGI [28]: inactive | inhibition [29]: inactive | inhibition [30]: inactive | inhibition in vivo at 200 mg/kg [31]: 50%

IC50 [1]: 22800 nM
SMILES: CS(=O)(=O)c1ccc(N[C@H](c2cccc(Cl)c2)c2ccccn2)c(Nc2ncccn2)c1
